IC50, Heart rate and MAP data for three compounds are collected here from ChEMBL document CHEMBL1123463, “Two stereoisomeric imidazoline derivatives: synthesis and optical and alpha 2-adrenoceptor activities” (J Med Chem, 1986).

What is called IC50 is the point on the concentration scale where inhibition reaches its midpoint. A low value points to inhibition by little substance.

In experiment [1] the target is T1, Adrenergic receptor alpha-2 (Rattus norvegicus, UniProt P22086+P19328+P22909).
T1 sequence (P22086 whole entry): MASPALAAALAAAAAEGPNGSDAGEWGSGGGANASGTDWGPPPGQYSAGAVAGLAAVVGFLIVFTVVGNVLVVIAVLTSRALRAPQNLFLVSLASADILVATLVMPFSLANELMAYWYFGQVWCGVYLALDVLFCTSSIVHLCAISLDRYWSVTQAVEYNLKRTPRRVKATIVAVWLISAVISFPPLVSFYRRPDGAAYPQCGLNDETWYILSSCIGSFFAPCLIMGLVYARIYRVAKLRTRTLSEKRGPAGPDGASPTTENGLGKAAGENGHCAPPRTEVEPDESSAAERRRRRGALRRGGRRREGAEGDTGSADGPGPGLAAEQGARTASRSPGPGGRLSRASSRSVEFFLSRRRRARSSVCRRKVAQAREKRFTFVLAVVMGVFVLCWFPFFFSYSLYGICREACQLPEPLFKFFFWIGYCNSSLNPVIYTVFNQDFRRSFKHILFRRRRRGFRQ
T1 sequence (P19328 whole entry): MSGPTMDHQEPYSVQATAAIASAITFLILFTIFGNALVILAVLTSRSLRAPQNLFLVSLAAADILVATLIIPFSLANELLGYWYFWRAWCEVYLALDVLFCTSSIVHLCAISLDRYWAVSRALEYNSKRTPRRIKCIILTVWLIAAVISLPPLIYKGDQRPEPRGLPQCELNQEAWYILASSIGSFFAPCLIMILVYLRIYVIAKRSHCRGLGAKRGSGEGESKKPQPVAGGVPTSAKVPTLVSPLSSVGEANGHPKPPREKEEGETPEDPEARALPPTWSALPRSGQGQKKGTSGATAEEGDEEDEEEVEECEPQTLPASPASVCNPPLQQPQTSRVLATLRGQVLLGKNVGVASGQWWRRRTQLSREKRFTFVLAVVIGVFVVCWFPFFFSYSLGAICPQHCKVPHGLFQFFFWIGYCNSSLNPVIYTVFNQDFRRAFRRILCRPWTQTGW
T1 sequence (P22909 whole entry): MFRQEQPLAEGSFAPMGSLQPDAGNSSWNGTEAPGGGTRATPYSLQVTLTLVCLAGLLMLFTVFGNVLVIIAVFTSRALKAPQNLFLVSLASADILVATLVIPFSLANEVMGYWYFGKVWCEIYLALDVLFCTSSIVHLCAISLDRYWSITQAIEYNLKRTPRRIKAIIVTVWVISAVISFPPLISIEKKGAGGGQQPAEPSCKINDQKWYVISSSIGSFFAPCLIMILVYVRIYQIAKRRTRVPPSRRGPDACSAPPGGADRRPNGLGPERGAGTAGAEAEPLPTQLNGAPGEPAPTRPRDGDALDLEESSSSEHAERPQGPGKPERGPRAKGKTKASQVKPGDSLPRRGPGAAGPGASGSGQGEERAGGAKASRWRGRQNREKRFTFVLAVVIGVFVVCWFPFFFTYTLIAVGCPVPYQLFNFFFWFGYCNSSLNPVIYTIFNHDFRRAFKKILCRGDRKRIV
The experiment is described as follows: Compound was tested for its ability to inhibit specific binding of [3H]clonidine to alpha-2 adrenergic receptor in rat brain. Format: tissue-based.

Experiment [2] concerns Rattus norvegicus. Put plainly: Maximal decrease of heart rate calculated as bradycardiac activity after intravenous injection of 1 ug/kg in rats. Format: functional. An outline of the steps:
(§1)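 Anesthetized male normotensive Wistar rats (200-350 g; ip sodium pentobarbitone 75.0 mg/kg), cannulated trachea, kept at ca. 37 °C rectal. Pulse rate recorded continuously; following ~20 min stabilization each rat received one iv dose in saline (1 mL/kg, expressed as hydrochloride). Maximal fall in heart rate measured.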

In experiment [3] the test system is Rattus norvegicus. The experiment is described as follows: Maximal decrease of heart rate calculated as bradycardiac activity after intravenous injection of 3.16 ug/kg in rats. Format: functional. In short, it runs like this:
as §1

In experiment [4] the test system is Rattus norvegicus. Put plainly: Maximal decrease of heart rate calculated as bradycardiac activity after intravenous injection of 0.561 ug/kg in rats. The class given is functional. An outline of the steps: as §1
The subject of experiment [5] is Rattus norvegicus. The experiment is described as follows: Maximal decrease of heart rate calculated as bradycardiac activity after intravenous injection of 10 ug/kg in rats. The class given is functional. In short, it runs like this: as §1
Experiment [6] relates to Rattus norvegicus. Put plainly: Maximal decrease of arterial blood pressure (MAP) after intravenous injection of compound at a dose of 10 ug/kg in rats. The class given is functional. In short, it runs like this:
(§2)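 Male normotensive Wistar rats (200-350 g) anesthetized with ip sodium pentobarbitone 75.0 mg/kg; trachea cannulated, spontaneous breathing, rectal temperature ca. 37 °C. Arterial pressure recorded continuously. After ~20 min stabilization, single iv injection in saline (1 mL/kg; doses as hydrochloride), one injection per animal. Read-out: maximal fall in mean arterial pressure.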

For experiment [7], the system named is Rattus norvegicus. The experiment is described as follows: Maximal decrease of arterial blood pressure (MAP) after intravenous injection of compound at a dose of 1 ug/kg in rats. The class given is functional. An outline of the steps: as §2
Experiment [8] has as its system Rattus norvegicus. The experiment is described as follows: Maximal decrease of arterial blood pressure (MAP) after intravenous injection of compound at a dose of 3.16 ug/kg in rats. Format: functional. An outline of the steps:
as §2

Experiment [9] concerns Rattus norvegicus. The experiment is described as follows: Maximal decrease of arterial blood pressure (MAP)after intravenous injection of compound at a dose of 0.561 ug/kg in rats. Format: functional. An outline of the steps: as §2
The test system of experiment [10] is Rattus norvegicus. Put plainly: Maximal decrease of arterial blood pressure(MAP) after intravenous injection of compound at a dose of 5.61ug/kg in rats. Format: functional. An outline of the steps: as §2
In experiment [11] the test system is Rattus norvegicus. The experiment is described as follows: Maximal decrease of heart rate calculated as bradycardiac activity after intravenous injection of 5.61ug/kg in rats. The class given is functional. In short, it runs like this:
as §1

Experiment [12] concerns the target T1, Adrenergic receptor alpha-2. The experiment is described as follows: Compound was tested for its ability to inhibit specific binding of [3H]clonidine to alpha-2-adrenoceptor in rat brain. Format: tissue-based.

In turn, `CC(Oc1c(Cl)cccc1Cl)C1=NCCN1.Cl` (racemic) [LOFEXIDINE HYDROCHLORIDE] registered an IC50 in [1] of 7.25 nM. Moreover, the Heart rate is reported as -83 in the experiment on Rattus norvegicus [2]; -137 in the experiment with Rattus norvegicus [3]; -52 in the experiment on Rattus norvegicus [4]; -138 in the experiment on Rattus norvegicus [5]; -132 with Rattus norvegicus [11]. The MAP is on record as -54.2 mmHg in the experiment on Rattus norvegicus [6]; -26.8 mmHg with Rattus norvegicus [7]; -37.6 mmHg in the experiment on Rattus norvegicus [8]; -22.6 mmHg with Rattus norvegicus [9]; -48.8 mmHg in the experiment with Rattus norvegicus [10].

As for `CC(Oc1c(Cl)cccc1Cl)C1=NCCN1.Cl` (single isomer, unassigned; (+)) [LOFEXIDINE HYDROCHLORIDE], the Heart rate in the experiment with Rattus norvegicus [2] was -7; in the experiment on Rattus norvegicus [3], -36; in the experiment on Rattus norvegicus [5], -61. The MAP in the experiment with Rattus norvegicus [6] is reported as -10.6 mmHg; in the experiment with Rattus norvegicus [7] it was -7.4 mmHg; in the experiment on Rattus norvegicus [8], -11.7 mmHg. The same compound showed an IC50 in experiment [12] of 43 nM.

With `CC(Oc1c(Cl)cccc1Cl)C1=NCCN1.Cl` (stereo in doubt) [LOFEXIDINE HYDROCHLORIDE], the Heart rate in the experiment on Rattus norvegicus [2] is listed as -46; in the experiment with Rattus norvegicus [3], -97; with Rattus norvegicus [5], -134; in the experiment with Rattus norvegicus [11] it was -96. Besides, the MAP is -53 mmHg in the experiment on Rattus norvegicus [6], -13.8 mmHg with Rattus norvegicus [7], -29.8 mmHg in the experiment with Rattus norvegicus [8] and -41.6 mmHg with Rattus norvegicus [10]. In addition, the IC50 in experiment [12] came out at 3.6 nM.
